The source made the active and inactive calls.
Legend:
[1] = tested on: Mus musculus; test: Antitumor activity against Ptc+/- Hic+/- mouse B837Tx cells allografted in NOD/SCID mouse assessed as effect on recurrence rate on post treatment at 40 mg/kg, po administered daily for 21 days; assay type: functional, organism-based; design: dose 40 mg/kg
Method in brief: (§1)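 NOD/SCID mice given 1 × 10^6 B837Tx cells in the right hind flank. Once tumors reached about 100-200 mm³, N=10/group were gavaged daily for 21 days. Vehicle: 30% (w/w) HPBCD in 0.1 M citrate phosphate buffer, pH 3, dosing solutions 5-10 mg/mL. Tumors measured in two perpendicular dimensions by caliper 3 times weekly. Regrowth monitored over a 21-day post-treatment phase.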

[2] = tested on: Mus musculus; test: (§2) Antitumor activity against Ptc+/- Hic+/- mouse B837Tx cells allografted in NOD/SCID mouse assessed as tumor-free interval on 21 days post treatment at 40 mg/kg, po administered daily for 21 days; assay type: functional; method in brief: as §1
[3] = tested on: Mus musculus; test: (§3) Antitumor activity against Ptc+/- Hic+/- mouse B837Tx cells allografted in NOD/SCID mouse assessed as median time to unmeasurable tumor volume at 40 mg/kg, po administered daily for 21 days; assay type: functional; method in brief: as §1
[4] = Plasma clearance in Sprague-Dawley rat at 1 mg/kg, iv; assay type: ADME, organism-based; design: dose 1 mg/kg, route intravenous
Method in brief: (§4)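 Plasma sampled at 0.083-24 h (T_last 24 h), protein-precipitated with acetonitrile containing jervine internal standard, and quantified by LC/MS/MS. Parameters taken from the concentration-time profile.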

[5] = Oral bioavailability in cynomolgus monkey at 4 mg/kg; assay type: ADME, organism-based, Macaca fascicularis; details: in vivo
[6] = in vitro; details: human
[7] = Oral bioavailability in Beagle dog at 4 mg/kg; assay type: ADME, organism-based, Canis lupus familiaris; details: in vivo
[8] = Elimination half life in Sprague-Dawley rat at 1 mg/kg, iv; assay type: ADME, organism-based; design: dose 1 mg/kg, route intravenous; details: in vivo, read-out: beta t1/2 (converted); method in brief: as §4
[9] = Plasma clearance in CD1 mouse at 1 mg/kg, iv; assay type: ADME, organism-based; design: dose 1 mg/kg, route intravenous; method in brief: as §4
[10] = Oral bioavailability in CD1 mouse at 5 mg/kg; assay type: ADME, organism-based; details: in vivo
[11] = Toxicity in po dosed Ptc+/- Hic+/- mouse B837Tx cells allografted NOD/SCID mouse assessed as maximum tolerated dose after 5 days; assay type: organism-based; details: in vivo
Method in brief: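 Tumor-bearing immunocompromised mice received repeat oral dosing for 5 days. MTD was defined as the dose tolerated by all animals (N = 3).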

[12] = Elimination half life in cynomolgus monkey at 1 mg/kg, iv; assay type: ADME, organism-based, Macaca fascicularis; design: dose 1 mg/kg, route intravenous; details: in vivo, read-out: beta t1/2 (converted); method in brief: as §4
[13] = Volume of distribution in Sprague-Dawley rat at 1 mg/kg, iv; assay type: ADME, organism-based; design: dose 1 mg/kg, route intravenous; details: in vivo; method in brief: as §4
[14] = Antitumor activity against Ptc+/- Hic+/- mouse B837Tx cells allografted in NOD/SCID mouse assessed as median time to unmeasurable tumor volume at 80 mg/kg, po administered daily for 21 days; assay type: functional; method in brief: as §1
[15] = Plasma clearance in Beagle dog at 1 mg/kg, iv; assay type: ADME, organism-based, Canis lupus familiaris; design: dose 1 mg/kg, route intravenous; method in brief: as §4
[16] = Elimination half life in CD1 mouse at 1 mg/kg, iv; assay type: ADME, organism-based; design: dose 1 mg/kg, route intravenous; details: in vivo, read-out: beta t1/2 (converted); method in brief: as §4
[17] = Elimination half life in Beagle dog at 1 mg/kg, iv; assay type: ADME, organism-based, Canis lupus familiaris; design: dose 1 mg/kg, route intravenous; details: in vivo, read-out: beta t1/2 (converted); method in brief: as §4
[18] = Antitumor activity against Ptc+/- Hic+/- mouse B837Tx cells allografted in NOD/SCID mouse assessed as tumor-free interval on 21 days post treatment at 80 mg/kg, po administered daily for 21 days; assay type: functional; method in brief: as §1
[19] = Volume of distribution in cynomolgus monkey at 1 mg/kg, iv; assay type: ADME, organism-based, Macaca fascicularis; design: dose 1 mg/kg, route intravenous; details: in vivo; method in brief: as §4
[20] = Inhibition of HedgeHog pathway in mouse C3H10T1/2 cells assessed as inhibition of 20-(S)-hydroxysterol/22-(S)-hydroxysterol-induced osteoblastic differentiation after 72 hrs by alkaline phosphatase assay; details: C3H 10T1/2, 72 h
[21] = Plasma clearance in cynomolgus monkey at 1 mg/kg, iv; assay type: ADME, organism-based, Macaca fascicularis; design: dose 1 mg/kg, route intravenous; method in brief: as §4
[22] = Volume of distribution in CD1 mouse at 1 mg/kg, iv; assay type: ADME, organism-based; design: dose 1 mg/kg, route intravenous; details: in vivo; method in brief: as §4
[23] = Volume of distribution in Beagle dog at 1 mg/kg, iv; assay type: ADME, organism-based, Canis lupus familiaris; design: dose 1 mg/kg, route intravenous; details: in vivo; method in brief: as §4
[24] = Oral bioavailability in Sprague-Dawley rat at 5 mg/kg; assay type: ADME, organism-based; details: in vivo
[25] = biological target: Protein smoothened (Homo sapiens, UniProt Q99835); test: Inhibition of human recombinant SMO expressed in mouse C3H10T1/2 cells assessed as inhibition of association of BODIPY-cyclopamine; assay type: cell-based, C3H 10T1/2
Protein smoothened, sequence (Q99835 whole entry): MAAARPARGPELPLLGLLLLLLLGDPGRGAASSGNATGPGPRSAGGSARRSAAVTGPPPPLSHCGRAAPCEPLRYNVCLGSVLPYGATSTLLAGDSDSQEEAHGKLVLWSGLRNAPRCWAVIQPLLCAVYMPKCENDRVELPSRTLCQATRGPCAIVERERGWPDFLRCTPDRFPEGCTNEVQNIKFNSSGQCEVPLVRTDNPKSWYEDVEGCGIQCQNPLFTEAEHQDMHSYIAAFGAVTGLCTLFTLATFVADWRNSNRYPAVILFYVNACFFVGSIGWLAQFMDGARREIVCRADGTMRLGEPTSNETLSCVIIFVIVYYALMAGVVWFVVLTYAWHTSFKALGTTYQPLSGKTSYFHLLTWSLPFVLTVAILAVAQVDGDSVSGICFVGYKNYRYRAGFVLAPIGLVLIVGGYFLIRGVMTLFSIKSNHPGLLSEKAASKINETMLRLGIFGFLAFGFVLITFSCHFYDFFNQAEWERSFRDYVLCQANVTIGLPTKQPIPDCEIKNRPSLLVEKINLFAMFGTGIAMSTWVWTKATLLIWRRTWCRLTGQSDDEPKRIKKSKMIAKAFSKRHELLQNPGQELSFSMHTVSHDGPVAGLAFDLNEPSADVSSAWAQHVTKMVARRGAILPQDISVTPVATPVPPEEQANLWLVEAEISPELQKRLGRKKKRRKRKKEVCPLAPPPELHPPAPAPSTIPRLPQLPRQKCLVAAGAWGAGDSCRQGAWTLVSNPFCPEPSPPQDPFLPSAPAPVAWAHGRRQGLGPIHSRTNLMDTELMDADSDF

[26] = as §2; assay type: functional; method in brief: as §1
[27] = as §3; assay type: functional; method in brief: as §1
[28] = Antitumor activity against Ptc+/- Hic+/- mouse B837Tx cells allografted in NOD/SCID mouse assessed as median time to unmeasurable tumor volume at 30 mg/kg, po administered daily for 21 days; assay type: functional; method in brief: as §1
[29] = Antitumor activity against Ptc+/- Hic+/- mouse B837Tx cells allografted in NOD/SCID mouse assessed as tumor-free interval on 21 days post treatment at 30 mg/kg, po administered daily for 21 days; assay type: functional; method in brief: as §1
[30] = tested on: Mus musculus; test: Antitumor activity against Ptc+/- Hic+/- mouse B837Tx cells allografted in NOD/SCID mouse assessed as effect on recurrence rate on post treatment at 25 mg/kg, po administered daily for 21 days; assay type: functional, organism-based; design: dose 25 mg/kg
[31] = tested on: Mus musculus; test: Antitumor activity against Ptc+/- Hic+/- mouse B837Tx cells allografted in NOD/SCID mouse assessed as tumor-free interval on 21 days post treatment at 25 mg/kg, po administered daily for 21 days; assay type: functional, organism-based; design: dose 25 mg/kg
[32] = tested on: Mus musculus; test: Antitumor activity against Ptc+/- Hic+/- mouse B837Tx cells allografted in NOD/SCID mouse assessed as median time to unmeasurable tumor volume at 25 mg/kg, po administered daily for 21 days; assay type: functional, organism-based; design: dose 25 mg/kg

CC1=C2C[C@H]3[C@@H](CC=C4C[C@@H](O)CC[C@@]43C)[C@@H]2CC[C@]12O[C@@H]1C[C@H](C)CN[C@H]1[C@H]2C
Activity [1]: inactive | Activity [2]: inactive | Activity [3]: inactive

CC1=C2C[C@H]3[C@@H](CC[C@@H]4Cc5[nH]ncc5C[C@@]43C)[C@@H]2CC[C@@]2(C1)O[C@@H]1C[C@H](C)CN[C@H]1[C@H]2C
clearance [4]: 125 mL/min/kg | bioavailability [5]: 84% | half-life at 0.5 µM ([6]; liver microsomes): 120 min | bioavailability [7]: 73% | half-life [8]: 72 min | clearance [9]: 33.3 mL/min/kg | bioavailability [10]: 52% | MTD at 120 h [11]: 80 mg/kg | half-life [12]: 336 min | Vd [13]: 13 L/kg | Activity [14]: 9 days | clearance [15]: 10 mL/min/kg | half-life [16]: 180 min | half-life [17]: 408 min | Activity [18]: 19 days | Vd [19]: 13 L/kg | EC50 [20]: 13 nM | clearance [21]: 30 mL/min/kg | Vd [22]: 9 L/kg | Vd [23]: 6 L/kg | bioavailability [24]: 34%

CC1=C2C[C@H]3[C@@H](CC[C@@H]4C[C@H](NS(C)(=O)=O)CC[C@@]43C)[C@@H]2CC[C@@]2(C1)O[C@@H]1C[C@H](C)CN[C@H]1[C@H]2C [PATIDEGIB]
clearance [4]: 3.5 mL/min/kg | bioavailability [5]: 74% | half-life at 0.5 µM ([6]; microsomes): 85 min | bioavailability [7]: 50% | half-life [8]: > 1440 min | clearance [9]: 12.3 mL/min/kg | bioavailability [10]: 100% | MTD at 120 h [11]: 40 mg/kg | half-life [12]: 492 min | Vd [13]: 30 L/kg | clearance [15]: 11 mL/min/kg | half-life [16]: 630 min | half-life [17]: 930 min | EC50 [20]: 7 nM | IC50 [25]: 1.4 nM | Activity [1]: Active | Activity [26]: 21 days | Activity [27]: 9 days | clearance [21]: 15 mL/min/kg | Vd [22]: 11 L/kg | Vd [23]: 15.3 L/kg | bioavailability [24]: 100%

CC1=C2C[C@H]3[C@@H](CC[C@@H]4CNC(=O)CC[C@@]43C)[C@@H]2CC[C@@]2(C1)O[C@@H]1C[C@H](C)CN[C@H]1[C@H]2C
clearance [4]: 10.5 mL/min/kg | bioavailability [5]: 100% | half-life at 0.5 µM ([6]; microsomes): 65 min | bioavailability [7]: 97% | half-life [8]: 324 min | clearance [9]: 8.33 mL/min/kg | bioavailability [10]: 100% | MTD at 120 h [11]: 30 mg/kg | half-life [12]: 228 min | Vd [13]: 4.9 L/kg | clearance [15]: 5.5 mL/min/kg | half-life [16]: 180 min | half-life [17]: 390 min | Vd [19]: 4.3 L/kg | Activity [28]: 9 days | Activity [29]: 10 days | EC50 [20]: 25 nM | clearance [21]: 13.3 mL/min/kg | Vd [22]: 2 L/kg | Vd [23]: 3 L/kg | bioavailability [24]: 100%

CC1=C2C[C@H]3[C@@H](CCC4=CC(=O)CC[C@@]43C)[C@@H]2CC[C@@]2(C1)O[C@@H]1C[C@H](C)CN[C@H]1[C@H]2C
clearance [4]: 207 mL/min/kg | bioavailability [5]: 69% | half-life at 0.5 µM ([6]; microsomes): 75 min | bioavailability [7]: 7% | Activity [30]: inactive | Activity [31]: inactive | half-life [8]: 102 min | clearance [9]: 60 mL/min/kg | bioavailability [10]: 79% | MTD at 120 h [11]: 25 mg/kg | half-life [12]: 144 min | Vd [13]: 28 L/kg | clearance [15]: 78.3 mL/min/kg | half-life [16]: 210 min | half-life [17]: 132 min | Vd [19]: 21.3 L/kg | EC50 [20]: 300 nM | clearance [21]: 103 mL/min/kg | Vd [22]: 18 L/kg | Vd [23]: 13.9 L/kg | Activity [32]: inactive | bioavailability [24]: 13%

— ChEMBL document CHEMBL1158454, “Discovery of a potent and orally active hedgehog pathway antagonist (IPI-926)” (J Med Chem, 2009)
